≈ marks a conversion by molar mass, not a printed value.
Columns and labels:
Klebsiella pneumoniae [1] = assay: Antibacterial activity against Klebsiella pneumonia ATCC 13883 by CLSI based broth microdilution method; type: functional
Method in brief: (§1)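 Broth microdilution MIC per CLSI method; E. coli ATCC 25922 and K. pneumoniae ATCC 13883.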

[2] = Plasma concentration in Hartley guinea pig at 150 mg/kg, iv measured after 30 mins by LC-MS/MS analysis; type: ADME, organism-based, Cavia porcellus
Method in brief: (§2)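 Anesthetized guinea pigs received a 30-min iv infusion. Blood was taken at the end of infusion and centrifuged, and plasma concentration (C30min) was measured by LC-MS/MS.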

[3] = target: Voltage-gated inwardly rectifying potassium channel KCNH2 (Homo sapiens, UniProt Q12809); assay: Inhibition of human ERG expressed in CHO cells by whole cell Q-patch clamp assay; type: cell-based
[4] = Toxicity in iv dosed Sprague-Dawley rat assessed as maximum tolerated dose administered for 4 days; type: organism-based; conditions: in vivo, time 4 day
Method in brief: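 Six-week-old male and female Sprague Dawley rats received intravenous bolus doses via the tail vein for 4 days. MTD was assessed under repeated dosing.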

[5] = Genotoxicity in mouse lymphoma cell; type: toxicity; conditions: lymphoma cell line
[6] = Inhibition of Escherichia coli LpxC using DP-3-0-(R-3-hydroxymyristoy1)-N-acetylglucosamine as substrate incubated for 120 mins by fluorescamine assay
Klebsiella pneumoniae [7] = assay: In vivo antibacterial activity against Klebsiella pneumonia ATCC BAA-2343 infected in ICR mouse assessed as reduction in bacterial burden in lung at 50 mg/kg, sc administered after 2 hrs of infection and measured after 26 hrs of infection; type: functional; conditions: time 24 hrs
Method in brief: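 Female ICR mice (5 weeks) made neutropenic with cyclophosphamide ip, 150 and 100 mg/kg at days −4 and −1. Intranasal inoculation with 1.5–1.9 × 10^6 CFU. Compound in 10w/v% HP-β-CD given sc 2 h post-infection (n = 5). Lung viable counts at 2 h (control) and 26 h; mean log change versus start of therapy.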

[8] = Toxicity in iv dosed cynomolgus monkey assessed as maximum tolerated dose administered for 14 days; type: organism-based, Macaca fascicularis; conditions: in vivo, time 14 day
Method in brief: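 Three-year-old female cynomolgus monkeys were dosed intravenously for 14 days as a 30-min infusion via the saphenous vein. MTD was assessed under repeated dosing.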

Escherichia coli = assay: Antibacterial activity against Escherichia coli ATCC 25922 by CLSI based broth microdilution method; type: functional; method in brief: as §1
[9] = Protein binding in ICR mouse serum at 1 ug/ml incubated for 4 hrs by LC-MS/MS analysis; type: ADME, cell-free; conditions: at 1 µg/mL, read-out: PB (converted)
Method in brief: (§3)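 Equilibrium dialysis at 1 µg/mL final in pooled male ICR mouse serum or human volunteer serum (no anticoagulant). Dialyzed against 50 mM sodium phosphate buffer at 37 °C for 4 h (5% CO2, MWCO 12000–14000). Compound on each side measured by LC-MS/MS; binding % = (Cs−Cb)/Cs×100.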

[10] = Toxicity in iv dosed ICR mouse assessed as maximum tolerated dose; type: organism-based; conditions: in vivo
Method in brief: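 Exploratory MTD study in male ICR mice (n = 2): a single intravenous tail-vein injection at dose levels of up to 200 mg/kg.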

[11] = Protein binding in human serum at 1 ug/ml incubated for 4 hrs by LC-MS/MS analysis; type: ADME, cell-free; conditions: at 1 µg/mL, read-out: PB (converted); method in brief: as §3
[12] = Cardiotoxicity in iv dosed Hartley guinea pig assessed as decrease in heart rate measured after 30 mins; type: toxicity, organism-based, Cavia porcellus; conditions: in vivo, 0.5 h
Method in brief: (§4)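 Guinea pigs (6–7 weeks) anesthetized with pentobarbital 60 mg/kg ip, then infused iv at 8 mg/kg/h; ventilated at 15 mL/kg, 60/min. Vehicle (11w/v% SBE-β-CD, pH4) or compound infused via jugular vein for 30 min. Carotid arterial pressure and ECG recorded; QT corrected by Bazett. Heart rate, QTc, SBP and DBP expressed as change from baseline.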

[13] = Cardiotoxicity in iv dosed Hartley guinea pig assessed as increase in QT prolongation measured after 30 mins; type: toxicity, organism-based, Cavia porcellus; conditions: in vivo, 0.5 h; method in brief: as §4
[14] = Free plasma concentration in Hartley guinea pig serum assessed as fraction unbound at 150 mg/kg, iv measured after 30 mins by LC-MS/MS analysis; type: ADME, organism-based, Cavia porcellus; conditions: in vivo, 0.5 h
Method in brief: (§5)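 Unbound plasma concentration at end of 30-min iv infusion in anesthetized guinea pigs: LC-MS/MS plasma C30min multiplied by fraction unbound, with plasma fu assumed equal to serum fu (equilibrium dialysis, 500 µg/mL in guinea pig serum).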

[15] = Cardiotoxicity in Hartley guinea pig assessed as decrease in blood pressure at 150 mg/kg, iv measured after 30 mins; type: toxicity, organism-based, Cavia porcellus; conditions: in vivo, 0.5 h; method in brief: as §4
Klebsiella pneumoniae [16] = assay: In vivo antibacterial activity against Klebsiella pneumonia 4102 infected in ICR mouse assessed as mouse survival rate at 25 mg/kg, sc administered once after 1 hr of infection and observed for 7 days relative to control; type: functional; conditions: time 7 day
Method in brief: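 Four-week-old male ICR mice given K. pneumoniae 4102 intraperitoneally (3.8–5.5 × 10^6 CFU/mouse) in 0.5 mL suspension with 3w/v% mucin. Compound in 10w/v% HP-β-CD, single subcutaneous dose 1 h post-inoculation (n = 6). Survival followed for 7 days.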

[17] = Free plasma concentration in Hartley guinea pig serum assessed as fraction unbound at 180 mg/kg, iv measured after 30 mins by LC-MS/MS analysis; type: ADME, organism-based, Cavia porcellus; conditions: in vivo, 0.5 h; method in brief: as §5
[18] = Cardiotoxicity in iv dosed Hartley guinea pig assessed as decrease in blood pressure measured after 30 mins; type: toxicity, organism-based, Cavia porcellus; conditions: in vivo, 0.5 h; method in brief: as §4
[19] = Plasma concentration in Hartley guinea pig at 180 mg/kg, iv measured after 30 mins by LC-MS/MS analysis; type: ADME, organism-based, Cavia porcellus; method in brief: as §2
[20] = Plasma concentration in Hartley guinea pig at 135 mg/kg, iv measured after 30 mins by LC-MS/MS analysis; type: ADME, organism-based, Cavia porcellus; method in brief: as §2
[21] = Free plasma concentration in Hartley guinea pig serum assessed as fraction unbound at 135 mg/kg, iv measured after 30 mins by LC-MS/MS analysis; type: ADME, organism-based, Cavia porcellus; conditions: in vivo, 0.5 h; method in brief: as §5
[22] = Plasma concentration in Hartley guinea pig at 60 mg/kg, iv measured after 30 mins by LC-MS/MS analysis; type: ADME, organism-based, Cavia porcellus; method in brief: as §2
[23] = Free plasma concentration in Hartley guinea pig serum assessed as fraction unbound at 60 mg/kg, iv measured after 30 mins by LC-MS/MS analysis; type: ADME, organism-based, Cavia porcellus; conditions: in vivo, 0.5 h; method in brief: as §5
[24] = in the assay text read “LCMS assay” for “fluorescamine assay”

Chain of Voltage-gated inwardly rectifying potassium channel KCNH2 (Q12809 whole entry): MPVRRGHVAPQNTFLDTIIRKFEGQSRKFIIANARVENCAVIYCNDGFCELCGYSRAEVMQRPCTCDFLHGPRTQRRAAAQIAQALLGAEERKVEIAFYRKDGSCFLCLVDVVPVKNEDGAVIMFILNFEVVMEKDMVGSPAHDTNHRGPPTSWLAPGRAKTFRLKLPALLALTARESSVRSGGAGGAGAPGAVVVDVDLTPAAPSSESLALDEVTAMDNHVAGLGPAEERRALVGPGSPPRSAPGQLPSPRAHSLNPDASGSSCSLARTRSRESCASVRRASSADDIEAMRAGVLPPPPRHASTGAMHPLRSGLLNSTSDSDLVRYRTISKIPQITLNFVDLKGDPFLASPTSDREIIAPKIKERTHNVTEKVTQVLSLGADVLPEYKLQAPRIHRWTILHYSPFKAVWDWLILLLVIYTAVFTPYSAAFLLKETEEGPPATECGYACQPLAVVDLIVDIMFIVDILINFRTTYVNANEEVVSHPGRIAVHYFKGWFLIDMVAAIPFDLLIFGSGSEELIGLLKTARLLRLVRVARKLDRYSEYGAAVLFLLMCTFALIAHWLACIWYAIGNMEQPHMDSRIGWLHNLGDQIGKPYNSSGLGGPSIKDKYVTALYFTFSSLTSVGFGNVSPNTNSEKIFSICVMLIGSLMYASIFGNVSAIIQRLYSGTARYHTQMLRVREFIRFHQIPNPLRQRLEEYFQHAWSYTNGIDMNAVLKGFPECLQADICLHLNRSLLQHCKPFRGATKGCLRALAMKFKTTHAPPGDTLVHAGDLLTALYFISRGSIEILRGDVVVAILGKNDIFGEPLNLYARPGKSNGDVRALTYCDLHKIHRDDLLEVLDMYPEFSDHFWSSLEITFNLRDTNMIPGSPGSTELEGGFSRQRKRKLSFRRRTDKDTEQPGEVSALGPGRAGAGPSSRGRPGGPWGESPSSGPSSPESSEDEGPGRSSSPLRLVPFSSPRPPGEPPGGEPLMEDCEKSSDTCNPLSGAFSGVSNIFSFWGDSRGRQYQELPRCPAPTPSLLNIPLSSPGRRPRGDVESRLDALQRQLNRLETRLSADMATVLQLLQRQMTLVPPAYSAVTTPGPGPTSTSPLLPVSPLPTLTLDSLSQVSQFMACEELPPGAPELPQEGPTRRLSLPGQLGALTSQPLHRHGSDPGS

Row | SMILES | MIC (Klebsiella pneumoniae [1]) [µg/mL] | IC50 [6] [µM] | Activity (Klebsiella pneumoniae [7]) [log10CFU] | MIC (Escherichia coli) [µg/mL] | fraction unbound at 4 h, 1 ug/ml [9] | MTD [10] [mg/kg] | fraction unbound at 4 h, 1 ug/ml [11] | IC50 [6, 24] [µM] | further results
1 | C[C@H](O)c1nccn1Cc1cc(-c2ccc(C#C[C@@H]3[C@H]4CN(CCCC(=O)O)C[C@@H]34)cc2)on1 | 4 (≈ 8.69 µM) | 0.101 | -1.63 | 2 (≈ 4.34 µM) | 0.241 | ≥ 200 | 0.223 | – | concentration at 0.5 h [2]: 378 µg/mL; IC50 [3]: > 1000 µM; MTD at 96 h [4]: 400 mg/kg; Activity [5]: Non-Toxic; MTD at 336 h [8]: > 400 mg/kg; Activity [12]: Non-Toxic; Activity [13]: Non-Toxic; Cp(f) [14]: 87.3 µg/mL; Activity [15]: Non-Toxic
2 | C[C@H](O)c1nccn1Cc1cc(C#Cc2ccc(OC3CN(CCCO)C3)cc2)on1 | 8 (≈ 18.9 µM) | 0.378 | – | 2 (≈ 4.73 µM) | 0.165 | – | 0.261 | – | –
3 | C[C@H](O)c1nccn1Cc1cc(C#Cc2ccc(CCCO)cc2)on1 | 2 (≈ 5.69 µM) | 0.031 | – | 0.5 (≈ 1.42 µM) | < 0.005 | – | < 0.005 | – | –
4 | COCCN1CCN(c2ccc(C#Cc3cc(Cn4ccnc4[C@H](C)O)no3)cc2)CC1 | 0.5 (≈ 1.15 µM) | 0.071 | – | 0.25 (≈ 0.574 µM) | 0.083 | – | 0.09 | – | –
5 | C[C@H](O)c1nccn1Cc1cc(-c2ccc(C#CC3(N)CC3)cc2)on1 | 1 (≈ 2.87 µM) | – | – | 0.5 (≈ 1.44 µM) | 0.099 | – | 0.07 | 0.046 | Activity (Klebsiella pneumoniae [16]): 67%
6 | C[C@H](O)c1nccn1Cc1cc(-c2ccc(C#CC3(N)CC3)cc2)no1 | 4 (≈ 11.5 µM) | – | – | 1 (≈ 2.87 µM) | 0.15 | – | 0.115 | 0.193 | –
7 | C[C@H](O)c1nccn1[C@H](CN)c1cc(-c2ccc(C#C[C@@H]3[C@H]4CN(C=O)C[C@@H]34)cc2)on1 | 2 (≈ 4.64 µM) | – | -2.47 | 1 (≈ 2.32 µM) | 0.18 | ≥ 200 | 0.275 | – | Cp(f) [17]: 59.4 µg/mL; Activity [18]: Toxic; concentration at 0.5 h [19]: 233 µg/mL; Activity [12]: Toxic; Activity [13]: Toxic
8 | C[C@H](O)CN1C[C@@H]2[C@@H](C#Cc3ccc(-c4cc([C@@H](CN)n5ccnc5[C@H](C)O)no4)cc3)[C@@H]2C1 | 4 (≈ 8.67 µM) | – | -1.19 | 1 (≈ 2.17 µM) | 0.151 | ≥ 200 | 0.212 | – | concentration at 0.5 h [20]: 132 µg/mL; Activity [18]: Toxic; Activity [12]: Toxic; Activity [13]: Toxic; Cp(f) [21]: 36 µg/mL
9 | C[C@H](O)c1nccn1[C@H](CN)c1cc(-c2ccc(C#CC34CC(N)(C3)C4)cc2)on1 | 2 (≈ 4.96 µM) | – | -2.48 | 0.5 (≈ 1.24 µM) | 0.084 | 100 | 0.103 | 0.279 | –
10 | C[C@H](O)c1nccn1Cc1cc(-c2ccc(C#CC34CC(N)(C3)C4)cc2)no1 | 2 (≈ 5.34 µM) | – | – | 0.5 (≈ 1.34 µM) | 0.069 | – | 0.035 | 0.065 | –
11 | C[C@H](O)c1nccn1[C@H](CN)c1cc(-c2ccc(C#CC3(N)CC3)cc2)on1 | 8 (≈ 21.2 µM) | – | – | 2 (≈ 5.3 µM) | – | – | – | 0.282 | –
12 | C[C@H](O)c1nccn1[C@H](CN)c1cc(-c2ccc(C#C[C@@H]3[C@H]4CN(CCCC(=O)O)C[C@@H]34)cc2)on1 | 16 (≈ 32.7 µM) | – | – | 4 (≈ 8.17 µM) | – | – | – | – | –
13 | C[C@H](O)c1nccn1Cc1cc(-c2ccc(C#CCCCO)cc2)on1 | 2 (≈ 5.69 µM) | 0.051 | – | 1 (≈ 2.85 µM) | 0.049 | – | 0.031 | – | –
14 | C[C@H](O)c1nccn1Cc1cc(-c2ccc(C#C[C@H]3C[C@H](O)C3)cc2)on1 | 0.25 (≈ 0.688 µM) | 0.015 | – | 0.12 (≈ 0.33 µM) | 0.035 | – | 0.017 | – | Activity (Klebsiella pneumoniae [16]): 0%
15 | C[C@H](O)c1nccn1Cc1cc(-c2ccc(C#CC34CC(N)(C3)C4)cc2)on1 | 0.5 (≈ 1.34 µM) | – | – | 0.25 (≈ 0.668 µM) | 0.034 | – | 0.027 | 0.049 | Activity (Klebsiella pneumoniae [16]): 0%
16 | C[C@H](O)c1nccn1Cc1cc(-c2ccc(C#C[C@@H]3[C@H]4CN(C=O)C[C@@H]34)cc2)on1 | 2 (≈ 4.97 µM) | 0.039 | -2.84 | 1 (≈ 2.48 µM) | 0.09 | 100 | 0.095 | – | –
17 | COCC(O)CN1C[C@@H]2[C@@H](C#Cc3ccc(-c4cc(Cn5ccnc5[C@H](C)O)no4)cc3)[C@@H]2C1 (mixture of isomers) | 0.5 | 0.071 | – | 0.5 | 0.082 | – | 0.065 | – | Activity (Klebsiella pneumoniae [16]): 33%
18 | COCC(O)CN1C[C@@H]2[C@@H](C#Cc3ccc(-c4cc(Cn5ccnc5[C@H](C)O)on4)cc3)[C@@H]2C1 (mixture of isomers) | 0.5 | 0.097 | – | 0.5 | 0.077 | – | 0.076 | – | Activity (Klebsiella pneumoniae [16]): 17%
19 | C[C@H](O)c1nccn1[C@H](CN)c1cc(-c2ccc(C#C[C@H]3C[C@H](O)C3)cc2)on1 | 1 (≈ 2.55 µM) | – | -1.99 | 0.25 (≈ 0.637 µM) | 0.07 | ≥ 200 | 0.074 | < 0.037 | Activity [18]: Toxic; concentration at 0.5 h [22]: 90.7 µg/mL; Cp(f) [23]: 15.6 µg/mL; Activity [12]: Toxic; Activity [13]: Toxic
